Experimental data reported in ChEMBL document CHEMBL1135254, “Novel N-[1-(1-substituted 4-piperidinylmethyl)-4-piperidinyl]benzamides as potent colonic prokinetic agents” (Bioorg Med Chem Lett, 2002).

Key:
Canis familiaris [1] = experiment: Gastrointestinal motility was reported after intravenous administration at a dose 1 mg/kg to dogs as induction number of GMC (gaint migrating contractions); assay type: functional, Canis lupus familiaris
Outline: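 Colonic contractions were recorded by a force transducer implanted on the ascending colon and analyzed by computer. Colonic motility is expressed as the number of giant migrating contractions induced after dosing.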

[2] = molecular target: 5-hydroxytryptamine receptor 4 (Cavia porcellus, UniProt O70528); experiment: Inhibitory activity against 5-hydroxytryptamine 4 receptor of guinea pig striatum using [3H]GR-113808 as radioligand; assay type: tissue-based
Canis familiaris [3] = experiment: Gastrointestinal motility was reported after intravenous administration at a dose 1 mg/kg to dogs in stomach; assay type: functional, Canis lupus familiaris
Outline: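 Contractions were recorded by force transducers implanted on the gastric antrum and analyzed by computer. The motor index is the area between the contraction wave and baseline, i.e. amplitude (voltage) × time in min over a fixed period. The index for the 30 min after dosing is expressed as a percentage of that for the 30 min before.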

Mus musculus = organism: Mus musculus; experiment: Dose at which the compound induced fecal excretion in mice; assay type: organism-based, Feces; details: in vivo
Outline: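 Unfasted mice were dosed subcutaneously, and fecal excretion was the read-out.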

Sequence of 5-hydroxytryptamine receptor 4 (O70528 whole entry): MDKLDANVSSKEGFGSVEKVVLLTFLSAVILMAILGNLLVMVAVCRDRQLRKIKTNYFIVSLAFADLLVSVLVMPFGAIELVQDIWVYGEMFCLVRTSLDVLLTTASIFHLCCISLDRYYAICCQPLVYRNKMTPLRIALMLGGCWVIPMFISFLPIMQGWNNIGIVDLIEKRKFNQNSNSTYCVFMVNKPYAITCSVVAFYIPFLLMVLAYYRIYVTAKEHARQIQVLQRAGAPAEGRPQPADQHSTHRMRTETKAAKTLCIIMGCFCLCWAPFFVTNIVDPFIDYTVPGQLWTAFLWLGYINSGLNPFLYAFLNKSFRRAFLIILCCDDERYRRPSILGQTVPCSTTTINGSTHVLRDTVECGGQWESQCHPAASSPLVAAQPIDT

For `COc1cc(N)c(Cl)cc1C(=O)NC1CCN(CC2CCN(C(=O)CCCN)CC2)CC1`, the Induction number (Canis familiaris [1]) was 5, the IC50 [2] was 3.99 nM and the “Gastric motor index, % of pre-dose” value (Canis familiaris [3]) was 130%.

`COc1cc(N)c(Cl)cc1C(=O)NC1CCN(CC2CCN(C(=O)CN)CC2)CC1` was tested, and the Induction number (Canis familiaris [1]) was 5, the IC50 [2] was 9.3 nM and the “Gastric motor index, % of pre-dose” value (Canis familiaris [3]) was 165%.

`CCCC(N)C(=O)N1CCC(CN2CCC(NC(=O)c3cc(Cl)c(N)cc3OC)CC2)CC1` (stereo not drawn) was tested, and the Induction number (Canis familiaris [1]) was 1, the IC50 [2] was 2.57 nM and the “Gastric motor index, % of pre-dose” value (Canis familiaris [3]) was 117%.

For `COc1cc(N)c(Cl)cc1C(=O)NC1CCN(CC2CCN(C(=O)C(C)N)CC2)CC1` (stereo not drawn), the IC50 [2] was 5.06 nM and the “Gastric motor index, % of pre-dose” value (Canis familiaris [3]) was 127%.

`COc1cc(N)c(Cl)cc1C(=O)NC1CCN(CC2CCN(C(=O)CCCCN)CC2)CC1` was tested, and the IC50 [2] was 3.91 nM and the “Gastric motor index, % of pre-dose” value (Canis familiaris [3]) was 112%.

With `COc1cc(N)c(Cl)cc1C(=O)NC1CCN(CC2CCN(C(=O)C(N)C(C)C)CC2)CC1` (stereo not drawn) the IC50 [2] was 2.53 nM and the “Gastric motor index, % of pre-dose” value (Canis familiaris [3]) was 147%.

`COc1cc(N)c(Cl)cc1C(=O)NC1CCN(CC2CCN(C(=O)CCN)CC2)CC1` was tested, and the Induction number (Canis familiaris [1]) was 3, the IC50 [2] was 9.5 nM and the “Gastric motor index, % of pre-dose” value (Canis familiaris [3]) was 107%.

`COc1cc(N)c(Cl)cc1C(=O)NC1CCN(CC2CCN(CCCN)CC2)CC1` was tested, and the Induction number (Canis familiaris [1]) was 7, the IC50 [2] was 13.4 nM and the “Gastric motor index, % of pre-dose” value (Canis familiaris [3]) was 151%.

In the case of `COc1cc(N)c(Cl)cc1C(=O)NCC(O)CN1CCC(CN2CCC(N)CC2)CC1` (stereo not drawn), the IC50 [2] is reported as 40.6 nM.

In the case of `COc1cc(N)c(Cl)cc1C(=O)NC1CCN(CC2CCN(CCCCCN)CC2)CC1`, the Induction number (Canis familiaris [1]) is reported as 4, the IC50 [2] is reported as 11.2 nM and the “Gastric motor index, % of pre-dose” value (Canis familiaris [3]) is reported as 194%.

With `COc1cc(N)c(Cl)cc1C(=O)NC1CCN(C(=O)C2CCN(C(=O)CCCN)CC2)CC1` the Induction number (Canis familiaris [1]) was 2, the IC50 [2] was 425 nM and the “Gastric motor index, % of pre-dose” value (Canis familiaris [3]) was 132%.

In the case of `COc1cc(N)c(Cl)cc1C(=O)NC1CCN(CC2CCN(CCCNS(C)(=O)=O)CC2)CC1`, the Induction number (Canis familiaris [1]) is reported as 2, the IC50 [2] is reported as 21.1 nM and the “Gastric motor index, % of pre-dose” value (Canis familiaris [3]) is reported as 151%.

For `COc1cc(N)c(Cl)cc1C(=O)NC1CCN(CC2CCN(C(=O)C(C)(C)N)CC2)CC1`, the IC50 [2] was 2.6 nM and the “Gastric motor index, % of pre-dose” value (Canis familiaris [3]) was 112%.

With `COc1cc(N)c(Cl)cc1C(=O)NC1CCN(CC2CCN(CC(C)CN)CC2)CC1` (stereo not drawn) the Induction number (Canis familiaris [1]) was 1, the IC50 [2] was 14.3 nM and the “Gastric motor index, % of pre-dose” value (Canis familiaris [3]) was 177%.

`COc1cc(N)c(Cl)cc1C(=O)NC1CCN(CC2CCN(CCCCN)CC2)CC1` gave an Induction number (Canis familiaris [1]) of 6, an IC50 [2] of 6.47 nM and a Dose (Mus musculus) of over 1 mg/kg. For the same compound, the “Gastric motor index, % of pre-dose” value (Canis familiaris [3]) was 148%.

`COc1cc(N)c(Cl)cc1C(=O)NC1CCN(CC2CCN(C(=O)C(C)CN)CC2)CC1` (stereo not drawn) was tested, and the IC50 [2] was 5.08 nM and the “Gastric motor index, % of pre-dose” value (Canis familiaris [3]) was 121%.

In the case of `COc1cc(N)c(Cl)cc1C(=O)NC1CCN(CC2CCN(CCN)CC2)CC1`, the IC50 [2] is reported as 14.3 nM and the “Gastric motor index, % of pre-dose” value (Canis familiaris [3]) is reported as 127%.

For `COc1cc(N)c(Cl)cc1C(=O)NC1CCN(CC2CCN(CC(O)CN)CC2)CC1` (stereo not drawn), the IC50 [2] was 14.4 nM and the “Gastric motor index, % of pre-dose” value (Canis familiaris [3]) was 121%.

With `CCOc1cc(N)c(Cl)cc1C(=O)NCC1CN(Cc2ccc(F)cc2)CCO1` (stereo not drawn) [MOSAPRIDE] the IC50 [2] was 113 nM and the “Gastric motor index, % of pre-dose” value (Canis familiaris [3]) was 188%.
